High-throughput results as filed in PubChem BioAssay.
NPY1 pot ag: potentiates or activates human NPY-Y1 receptor. P25929. NPY-Y1 expressing cells, potentiator/agonist activation. activation, % at 3.6 µM. hit rate 0.37% among 220,000; in the data active means activation above about 33%, passing the limit was not always enough;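 further: cells stimulated with NPY at EC10 then isoproterenol at EC100; 0% = low agonist plus stimulus and 100% = saturating agonist plus stimulus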
NPY-Y2 PAM-ag: potentiators or agonists of human neuropeptide Y receptor Y2. cells expressing NPY-Y2, potentiator/agonist read-out. P49146. activation, % at 3.6 µM. hit rate 0.45% among 220,000; in the data active means activation above about 27%;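 further: cells stimulated with NPY near EC25 plus isoproterenol at EC100; 0% = vehicle plus submaximal agonist and 100% = vehicle plus saturating agonist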
Target sequence (P49146 whole entry, looked up): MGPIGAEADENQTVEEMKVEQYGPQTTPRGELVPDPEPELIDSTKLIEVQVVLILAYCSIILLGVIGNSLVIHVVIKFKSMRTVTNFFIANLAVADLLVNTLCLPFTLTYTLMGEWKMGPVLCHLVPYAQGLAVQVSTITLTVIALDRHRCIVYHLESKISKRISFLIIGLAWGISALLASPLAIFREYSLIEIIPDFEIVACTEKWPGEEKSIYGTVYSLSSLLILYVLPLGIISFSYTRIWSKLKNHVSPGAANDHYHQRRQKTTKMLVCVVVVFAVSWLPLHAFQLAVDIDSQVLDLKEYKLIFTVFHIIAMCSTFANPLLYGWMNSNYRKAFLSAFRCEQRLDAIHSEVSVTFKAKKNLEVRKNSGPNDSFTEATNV
NPY-Y2 antag: blocks the human neuropeptide Y Y2 receptor | P49146 | inhibition, % at 2.7 µM | hit rate 0.99% among 140,000 | NPY-Y2 expressing cells, antagonist mode;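 further: 0% = vehicle with agonist challenge and 100% = reference antagonist with challenge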
NPY-Y1 antag: NPY-Y1 (human) receptor antagonism; inhibition, % at 3.6 µM; P25929; hit rate 1% among 200,000; HEK293-CNG Y1 cells, membrane potential fluorescence; NPY at EC95, then isoproterenol;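 active means inhibition above the campaign mean inhibition of all tested compounds plus 3 SD, cut at about 20% in these data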;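 further: 0% = DMSO wells given NPY plus isoproterenol and 100% = isoproterenol alone without NPY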
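Assay system: HEK293 Y1/CNG channel cell line; Doses: single compound dose of 3.6 µM, 0.4% DMSO; Timing: dye 3 h, compound 60 min room temperature, stimulation 45 min; Technique: Membrane-potential fluorescent dye readout; Measure: % inhibition of NPY effect.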
NPY1 antag conf: confirmation of human neuropeptide Y receptor Y1 antagonists; shares compounds with NPY-Y1 antag; HEK293-CNG NPY-Y1, membrane potential fluorescence, cAMP; NPY challenge against isoproterenol-raised cAMP; inhibition, % at 3.6 µM; AID 1254; hit rate 21% among 1,200; in the data active means inhibition above about 20%;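 further: 0% = vehicle with agonist plus stimulus and 100% = stimulus alone without agonist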
NPY-Y2 antag ct: counter-screen for NPY-Y1 antagonists: human NPY-Y2 antagonism. hit rate 28% among 1,200. HEK293 NPY-Y2 CNG membrane potential fluorescence; cells given NPY, then isoproterenol. inhibition, % at 3.6 µM. shares compounds with NPY-Y1 antag. AID 1255;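 further: 0% = DMSO with agonist challenge and 100% = reference antagonist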
* = called active by the depositor; . = not tested or not shown. Compounds with a hit are over-represented: about 1.9% of the library has one in this group of screens. Unless noted, no stated cut-off is given here; in the data, active means inhibition above about 17%; inactive means the rest.

SMILES	NPY1 pot ag	NPY-Y2 PAM-ag	NPY-Y2 antag	NPY-Y1 antag	NPY1 antag conf	NPY-Y2 antag ct
FC(F)Oc1ccc(-c2csc(=Nc3cccnc3)n2CC2CCCO2)cc1 (centres undefined)	-3	-6	8	9	.	.
CCCCN(Cc1ccccc1)C(=O)CCN1C(=O)C2C3C=CC(C3)C2C1=O (centres undefined)	-7	5	.	10	.	.
O=C(c1nc2ccccn2c1CN1CCCC(OCc2ccccc2)C1)N1CCCC1 (centres undefined)	-19	-18	.	24*	12	5
Cc1cc(C)nc(SCc2ccc(C(=O)N/N=C/c3ccccc3C(=O)O)cc2)n1	-15	-22	.	30*	1	1
O=C(NC(C(=O)N/N=C/c1cccnc1)c1n[nH]c(=O)c2ccccc12)c1ccccc1 (centres undefined)	-5	4	.	.	.	.
C=CCSc1nnc(-c2cc3c(s2)-c2ccccc2CC3)o1	-38	-28	7	21*	9	5
COc1ccc(-n2cc(-c3ccccc3)c3c(NCCCN4CCOCC4)ncnc32)cc1	-18	-27	.	26*	13	7
CC(C)CCN1CCN(Cc2cccc3nonc23)CC1CCO (centres undefined)	5	4	.	10	.	.
CN(C[C@H](Cc1ccccc1)N(C[C@H](Cc1ccccc1)N(CCc1cc(C(F)(F)F)cc(C(F)(F)F)c1)N=O)N=O)N=O	-12	-14	.	22*	19	8
CCn1c(C(=O)OC)cc2c1ccn2-c1ccc(F)cc1	13	3	17	27*	14	4
O=C(C1CC1)N(CCN(Cc1ccccc1)C(=O)C1CC1)Cc1ccccc1	-26	-9	16	55*	40*	24*
COc1cccc(/C(C#N)=C/c2c(-c3ccc(Cl)cc3)nc3c(C)cccn23)c1	0	-4	2	23*	4	2
CCCCOc1ccc(C(=O)OC(C)CN(C)C)cc1 (centres undefined)	-31	-34	11	24*	6	9
Cn1c(SC2CCCCC2=O)nnc1-c1ccccc1F (centres undefined)	5	3	.	-1	.	.
COc1cccc(C2=NOC(C(=O)NCc3cccs3)C2)c1 (centres undefined)	-13	-48	7	30*	3	15
Cc1cc(Nc2ccc([N+](=O)[O-])cc2)nc2ccccc12	21	3	.	24*	7	16
O=C(c1ccc(S(=O)(=O)c2cccc(Cl)c2)c([N+](=O)[O-])c1)N1CCN(Cc2ccccc2)CC1	18	16	1	-1	.	.
COc1cc(OC)c(N(C)S(=O)(=O)c2cccc(C(=O)NC3=NCCS3)c2)cc1Cl	10	-5	.	.	.	.
CCOc1ccc(-c2cc(CCCC(=O)Nc3cccc(OC)c3)no2)cc1	-12	-13	8	21*	11	21*
S=C1NCN(CCc2ccccc2)CN1Cc1ccccc1	2	-7	.	.	.	.
CCOC(=O)N(NC(=O)C(O)(CC(C)C)CC(C)C)c1ccccc1	-13	-3	8	13	.	.
CCOc1ccc(N=C(NN)c2ccc3ccccc3n2)cc1	-40	-20	11	24*	4	8
Cc1ccc(CSc2nc3ccccc3c(=O)n2Cc2ccco2)cc1	-36	-6	11	28*	6	14
Cc1ccc(Nc2cc(C)nc(NCc3ccccc3)n2)cc1	-60	-3	15	8	.	.
Cc1ccccc1Nc1scc(-c2ccc(Cl)cc2)[n+]1-c1ccccc1C	-6	-4	.	36*	9	11
SMILES	NPY1 pot ag	NPY-Y2 PAM-ag	NPY-Y2 antag	NPY-Y1 antag	NPY1 antag conf	NPY-Y2 antag ct
CCN(CC)CCn1c(SCC(=O)Nc2ccc(F)cc2)nc2c(sc3ccccc32)c1=O	-55	-25	.	35*	15	29*
CC1=C/C(=N\NC(=O)c2ccccc2)CC1	-8	6	1	-2	.	.
Fc1ccc2nc(C3CCCCN3Cc3nc(CC4CC4)no3)[nH]c2c1 (centres undefined)	-15	-6	.	39*	9	11
COc1ccccc1NC(=O)c1ccccc1C(=O)O	7	-18	.	-4	.	.
COCCCN1CCN(C2Cc3ccccc3Sc3ccc(Cl)cc32)CC1 (centres undefined)	-60	-33	16	26*	8	16
CC(=O)N1CCN(c2ccccc2NC(=O)COc2cc(C)ccc2C(C)C)CC1	-28	-1	13	22*	10	9
CO/N=C\C(=N\Nc1ccc(OC)cc1)C(=O)c1ccccc1	-63	-23	11	23*	6	9
CCn1nnc2c(=O)oc3ccccc3c21	18	-5	.	-5	.	.
CCOC(=O)C1(Cc2cccc(F)c2)CCN(Cc2c(C)nn(CC)c2C)CC1	11	-6	.	.	.	.
COc1ccc(C(C(=O)NC2CCCCC2)N(C(=O)CCl)c2ccc(C)cc2)cc1 (centres undefined)	8	-9	2	6	.	.
CC(=O)Nc1ccc(S(=O)(=O)N2C(=O)c3cccc4cccc2c34)cc1	16	13	.	.	.	.
NS(=O)(=O)c1ccc(NC(=O)Nc2ccc(C(F)(F)F)cc2)cc1	19	30	.	.	.	.
COc1cccc(CNCc2cccnc2)c1OCc1ccccc1	13	-18	.	8	.	.
CC(C)(C)C(=O)Nc1nnc(COc2ccc(Cl)cc2)s1	-9	-27	.	.	.	.
CCC1=Nc2cc(C(=O)O)ccc2Sc2ccc(Cl)cc21	14	-1	4	69*	2	1
Cc1onc(-c2c(Cl)cccc2Cl)c1/C(N)=N/OC(=O)C1CC1	19	-1	.	.	.	.
COc1cc(NC2c3ccccc3C(=O)N2Cc2ccc3c(c2)OCO3)cc(OC)c1OC (centres undefined)	-7	-21	15	23*	16	7
CCN(CC(=O)Nc1ccccc1OC)C(=O)COc1ccc2ccccc2c1	-39	-16	15	24*	17	7
COc1ccc(-c2cc(-c3n[nH]c(=S)n3-c3cc(OC)ccc3OC)[nH]n2)cc1	-70	-36	5	27*	23*	44*
Cc1ccc(O)c(C2=NCCNC(C(F)(F)F)=C2)c1	20	1	1	-2	.	.
O=C1C(=O)c2ccc(-c3ccccc3)cc2-c2ccccc21	-1	3	-1	-1	.	.
COCc1cc(C)nc(OCC(=O)N/N=C/c2ccc(-c3cc([N+](=O)[O-])ccc3Cl)o2)c1C#N	-6	-4	.	3	.	.
CCOC(=O)C1=C(C)NC2=C(C(=O)CCC2)C1c1cc(OC)ccc1OC (centres undefined)	-9	6	-2	-2	.	.
COc1ccc(CNCC(O)(c2ccc(F)cc2)c2ccc(F)cc2)cc1	1	-4	.	32*	10	11
CC(=O)n1cc([C@@H]2C=C(C(=O)Nc3ccccc3)O[C@H](OCc3ccc(CO)cc3)C2)c2ccccc21	-17	-24	.	34*	20	9
Cc1nn(-c2ccccc2)c2nc(N)c(C#N)c(-c3ccc(F)cc3)c12	-29	-18	4	23*	4	16
CC(C)CCNC(=O)/C=C/c1ccc(Br)cc1	-25	-12	15	20*	8	5
